The source made the active and inactive calls. No cut-off for these calls is given here.
Key:
HepG2 = experiment: Cytotoxicity against human HepG2 cells assessed as cell viability after 48 hrs by MTT assay; format: functional, cell-based; settings: HepG2, 48 h
Procedure, shortened: (§1)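 Cells were trypsinized, seeded in 96-well plates at 2 × 10³ cells/well and grown for 24 h. Medium was then replaced with compound solutions (in DMSO, range from 0.1) for 48 h, and viability was read by MTT. Cancer lines were grown in RPMI 1640 + 10% FCS. IC50 from 3 independent experiments, each in triplicate.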

NCI-H460 = experiment: Cytotoxicity against human NCI-H460 cells assessed as cell viability after 48 hrs by MTT assay; format: functional, cell-based; settings: NCI-H460, 48 h; procedure, shortened: as §1
MGC-803 [1] = experiment: Cytotoxicity against human MGC803 cells assessed as cell viability after 48 hrs by MTT assay; format: functional, cell-based; settings: MGC-803, 48 h; procedure, shortened: as §1
A-375 = experiment: Cytotoxicity against human A375 cells assessed as cell viability after 48 hrs by MTT assay; format: functional, cell-based; settings: A-375, 48 h; procedure, shortened: as §1
MGC-803 [2] = experiment: Cell cycle arrest in human MGC803 cells assessed as accumulation at sub G1 phase at 1 uM after 48 hrs by propidium iodide staining-based FACS analysis relative to control; format: functional
MGC-803 [3] = experiment: Cell cycle arrest in human MGC803 cells assessed as accumulation at G0/G1 phase at 1 uM after 48 hrs by propidium iodide staining-based FACS analysis relative to control; format: functional
MGC-803 [4] = experiment: Cell cycle arrest in human MGC803 cells assessed as accumulation at S phase at 1 uM after 48 hrs by propidium iodide staining-based FACS analysis relative to control; format: functional
MGC-803 [5] = experiment: Cell cycle arrest in human MGC803 cells assessed as accumulation at G2/M phase at 1 uM after 48 hrs by propidium iodide staining-based FACS analysis relative to control; format: functional
MGC-803 [6] = experiment: Cell cycle arrest in human MGC803 cells assessed as accumulation at sub G1 phase at 10 uM after 48 hrs by propidium iodide staining-based FACS analysis relative to control; format: functional
MGC-803 [7] = experiment: Cell cycle arrest in human MGC803 cells assessed as accumulation at G0/G1 phase at 10 uM after 48 hrs by propidium iodide staining-based FACS analysis relative to control; format: functional
MGC-803 [8] = experiment: Cell cycle arrest in human MGC803 cells assessed as accumulation at S phase at 10 uM after 48 hrs by propidium iodide staining-based FACS analysis relative to control; format: functional
MGC-803 [9] = experiment: Cell cycle arrest in human MGC803 cells assessed as accumulation at G2/M phase at 10 uM after 48 hrs by propidium iodide staining-based FACS analysis relative to control; format: functional
MGC-803 [10] = experiment: Cytotoxicity against human MGC803 cells assessed as cell size at 1 uM after 48 hrs by FACS analysis relative to control; format: functional
Procedure, shortened: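 Cells treated 48 h with DMSO or compound at […] as printed. Forward scatter (mean FSC-H) measured by FACS and given relative to control cells.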

MGC-803 [11] = experiment: Induction of apoptosis in human MGC803 cells assessed as chromatin condensation at 1 to 10 uM after 48 hrs by Hoechst 33258 staining-based fluorescence confocal microscopic analysis; format: functional, cell-based
Procedure, shortened: (§2)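 MGC-803 cells grown on glass slides and treated 48 h. They were then washed in PBS, fixed in 4% paraformaldehyde and permeabilized with 1% Triton X-100. After four washes, Hoechst 33258 ([…] final) was added in the last wash to stain nuclei.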

MGC-803 [12] = experiment: Induction of apoptosis in human MGC803 cells assessed as chromatin fragmentation at 1 to 10 uM after 48 hrs by Hoechst 33258 staining-based fluorescence confocal microscopic analysis; format: functional, cell-based; procedure, shortened: as §2
[13] = test system: Cellular tumor antigen p53 (Homo sapiens), P04637 [UNDEFINED MUTATION]; experiment: Inhibition of P53 mutant in human MGC803 cells assessed as AIF release from mitochondria and translocation to nucleus at 1 to 10 uM after 48 hrs by immunostaining assay; format: cell-based; settings: MGC-803
Sequence of Cellular tumor antigen p53 (Homo sapiens), P04637 [UNDEFINED MUTATION] (P04637 whole entry, looked up, stated change not applied): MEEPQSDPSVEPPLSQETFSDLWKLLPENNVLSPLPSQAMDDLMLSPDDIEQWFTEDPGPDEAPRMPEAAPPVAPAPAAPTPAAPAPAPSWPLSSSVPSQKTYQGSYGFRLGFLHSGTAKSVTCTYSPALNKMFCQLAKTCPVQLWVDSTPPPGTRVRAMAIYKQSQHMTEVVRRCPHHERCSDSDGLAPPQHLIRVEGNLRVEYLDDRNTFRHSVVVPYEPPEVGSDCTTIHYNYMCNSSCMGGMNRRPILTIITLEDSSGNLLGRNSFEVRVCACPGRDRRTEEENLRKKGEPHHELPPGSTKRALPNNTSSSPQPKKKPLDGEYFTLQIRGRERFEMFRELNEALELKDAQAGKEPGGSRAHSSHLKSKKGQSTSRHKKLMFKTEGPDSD
Procedure, shortened: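 MGC-803 cells on slides, 48 h after treatment, were washed in PBS and fixed in 4% paraformaldehyde. They were immunostained for AIF with primary antibody and a Cy3-conjugated secondary.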

MGC-803 [14] = experiment: Induction of apoptosis in human MGC803 cells assessed as caspase-3 activation at 5 uM after 24 hrs by FITC-DEVD-FMK probe-based flow cytometric analysis (reference value: 1.8%); format: functional
Procedure, shortened: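 Treated and control MGC-803 cells (5 µM, 24 h) harvested at 1 × 10⁶ cells/mL in RPMI 1640 + 10% FCS. Incubated with FITC-DEVD-FMK for 1 h at 37 °C, 5% CO₂, then analysed by flow cytometry with 488 nm excitation. Given as percent change versus untreated control.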

[15] = test system: Cellular tumor antigen p53 (Homo sapiens), P04637 [UNDEFINED MUTATION]; experiment: Inhibition of P53 mutant in human MGC803 cells assessed as decrease in p21 expression at 1 to 10 uM after 24 hrs by Western blot analysis; format: cell-based; settings: MGC-803
Procedure, shortened: (§3)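 MGC-803 cells, 3 × 10⁵ per well of a 6-well plate, exposed to compound for 24 h. Cells were washed in ice-cold PBS and lysed in sample buffer, then run on SDS-PAGE and transferred to nitrocellulose. Blots were probed with primary antibodies and […] anti-rabbit IgG and developed by ECL.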

[16] = test system: Cellular tumor antigen p53 (Homo sapiens), P04637 [UNDEFINED MUTATION]; experiment: Inhibition of P53 mutant phosphorylation at s392 in human MGC803 cells at 1 to 10 uM after 24 hrs by Western blot analysis; format: cell-based; settings: MGC-803; procedure, shortened: as §3
[17] = test system: Cellular tumor antigen p53 (Homo sapiens), P04637 [UNDEFINED MUTATION]; experiment: Inhibition of P53 mutant acetylation at k373 in human MGC803 cells at 1 to 10 uM after 24 hrs by Western blot analysis; format: cell-based; settings: MGC-803; procedure, shortened: as §3
[18] = Cytotoxicity against human WI38 cells expressing wild type p53 assessed as cell viability at 1 to 10 uM after 48 hrs by MTT assay; format: cell-based; settings: wi-38, 48 h
Procedure, shortened: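 WI-38 normal lung fibroblasts, grown in DMEM + 10% FCS, seeded at 2 × 10³ cells/well in 96-well plates for 24 h. Then exposed to compound (in DMSO) for 48 h, with viability by MTT.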

[19] = test system: Cellular tumor antigen p53 (Homo sapiens), P04637 [UNDEFINED MUTATION]; experiment: Inhibition of P53 mutant in human MGC803 cells assessed as upregulation of Bim expression at 1 to 10 uM after 24 hrs by Western blot analysis; format: cell-based; settings: MGC-803
[20] = test system: Cellular tumor antigen p53 (Homo sapiens), P04637 [UNDEFINED MUTATION]; experiment: Inhibition of P53 mutant in human MGC803 cells assessed as downregulation of Bcl-2 expression at 1 to 10 uM after 24 hrs by Western blot analysis; format: cell-based; settings: MGC-803
[21] = test system: Cellular tumor antigen p53 (Homo sapiens), P04637 [UNDEFINED MUTATION]; experiment: Inhibition of P53 mutant in human MGC803 cells assessed as change in BAX expression at 1 to 10 uM after 24 hrs by Western blot analysis; format: cell-based; settings: MGC-803
[22] = test system: Cellular tumor antigen p53 (Homo sapiens), P04637 [UNDEFINED MUTATION]; experiment: Inhibition of P53 mutant in human MGC803 cells assessed as upregulation of cdk2 activity at 1 to 10 uM after 24 hrs by Western blot analysis; settings: MGC-803

- inhibition [13]: Active
- inhibition [15]: Active
- inhibition [16]: Active
- inhibition [17]: Active
- inhibition [19]: Active
- inhibition [20]: Active
- inhibition [21]: inactive
- inhibition [22]: Active
Structure (SMILES): COc1cc2nc(/C=C/c3ccc(Cl)cc3)n(CCCN(C)C)c(=O)c2cc1OC
- IC50 (HepG2): 6.96 µM
- IC50 (NCI-H460): 7.15 µM
- IC50 (MGC-803 [1]): 3.18 µM
- IC50 (A-375): > 20 µM
- Activity (MGC-803 [2]): 4.89%
- Activity (MGC-803 [3]): 51.79%
- Activity (MGC-803 [4]): 29.22%
- Activity (MGC-803 [5]): 14.1%
- Activity (MGC-803 [6]): 30.4%
- Activity (MGC-803 [7]): 19.42%
- Activity (MGC-803 [8]): 29.93%
- Activity (MGC-803 [9]): 20.25%
- Activity (MGC-803 [10]): 59.4%
- Activity (MGC-803 [11]): Active
- Activity (MGC-803 [12]): Active
- Activity (MGC-803 [14]): 3.5%
- Activity [18]: Non-toxic

From ChEMBL document CHEMBL3414503, “Distinct novel quinazolinone exhibits selective inhibition in MGC-803 cancer cells by dictating mutant p53 function” (Eur J Med Chem, 2015)
